Reference: ChEMBL document CHEMBL4325893, “Synthesis and antibacterial profiles of targeted triclosan derivatives” (2019)
≈ marks a conversion by molar mass, not a printed value.

What was measured:
[1] = system: Staphylococcus haemolyticus; assay: Antibacterial activity against Staphylococcus haemolyticus OCC 2223 after 18 hrs; assay type: functional; conditions: OCC 2223, 18 h
Procedure, shortened: (§1)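 Broth microdilution in Nutrient Broth No. 2. Ethanol stocks were diluted in broth to 0.01–128 µg/ml for triclosan and 0.25–256 µg/ml for glycosides. Overnight 37°C NB2 cultures were diluted 1 in 10^4 in saline and added to the wells. Plates were incubated at 37°C with OD read every 15 min after agitation. MIC was the lowest concentration giving no OD increase at 18 h.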

[2] = Antibacterial activity against Salmonella enterica subspecies enterica serotype Infantis OCC 2133 after 18 hrs; assay type: functional, Salmonella enterica subsp. enterica serovar Infantis; conditions: OCC 2133, 18 h
Procedure, shortened: (§2)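 Broth microdilution in Nutrient Broth No. 2; stocks in ethanol diluted to 0.01–128 µg/ml (triclosan) or 0.25–256 µg/ml (glycosides). Overnight 37 °C NB2 cultures diluted 1 in 10^4 in saline and added to the dilutions. Incubation at 37 °C with agitation, OD read every 15 min; MIC is the lowest concentration preventing any OD rise after 18 h.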

Klebsiella aerogenes = assay: Antibacterial activity against Klebsiella aerogenes NCTC 8167 after 18 hrs; assay type: functional; conditions: NCTC 8167, 18 h; procedure, shortened: as §2
[3] = Antibacterial activity against Salmonella enterica subspecies enterica serotype Indiana OCC 597 after 18 hrs; assay type: functional, Salmonella enterica subsp. enterica serovar Indiana; conditions: OCC 597, 18 h; procedure, shortened: as §2
Serratia marcescens = assay: Antibacterial activity against Serratia marcescens OCC 217 after 18 hrs; assay type: functional; conditions: OCC 217, 18 h; procedure, shortened: as §2
Klebsiella pneumoniae = assay: Antibacterial activity against Klebsiella pneumoniae ATCC 13883 after 18 hrs; assay type: functional; conditions: ATCC 13883, 18 h; procedure, shortened: as §2
Staphylococcus aureus [4] = assay: Antibacterial activity against Staphylococcus aureus OCC 106 after 18 hrs; assay type: functional; conditions: OCC 106, 18 h; procedure, shortened: as §2
Enterococcus faecalis = assay: Antibacterial activity against Enterococcus faecalis ATCC 29212 after 18 hrs; assay type: functional; conditions: ATCC 29212, 18 h; procedure, shortened: as §2
Escherichia coli [5] = assay: Antibacterial activity against Escherichia coli 700728 after 18 hrs; assay type: functional; conditions: Escherichia coli, 700728, 18 h; procedure, shortened: as §2
Streptococcus pyogenes = assay: Antibacterial activity against Streptococcus pyogenes ATCC 19615 after 18 hrs; assay type: functional; conditions: ATCC 19615, 18 h; procedure, shortened: as §1
Citrobacter freundii = assay: Antibacterial activity against Citrobacter freundii 8090 after 18 hrs; assay type: functional; conditions: Citrobacter freundii, 8090, 18 h; procedure, shortened: as §2
Staphylococcus aureus [6] = assay: Antibacterial activity against Staphylococcus aureus ATCC 6538 after 18 hrs; assay type: functional; conditions: ATCC 6538, 18 h; procedure, shortened: as §2
Escherichia coli [7] = assay: Antibacterial activity against Escherichia coli ATCC 8739 after 18 hrs; assay type: functional; conditions: ATCC 8739, 18 h; procedure, shortened: as §2
Escherichia coli [8] = assay: Antibacterial activity against Escherichia coli ATCC 25922 after 18 hrs; assay type: functional; conditions: ATCC 25922, 18 h; procedure, shortened: as §2
Escherichia hermannii = assay: Antibacterial activity against Escherichia hermannii 33650 after 18 hrs; assay type: functional; conditions: Atlantibacter hermannii, 33650, 18 h; procedure, shortened: as §2
[9] = Antibacterial activity against Salmonella enterica subspecies enterica serotype Pullorum OCC 273 after 18 hrs; assay type: functional, Salmonella enterica subsp. enterica serovar Pullorum; conditions: OCC 273, 18 h; procedure, shortened: as §2
Escherichia coli [10] = assay: Antibacterial activity against Escherichia coli OCC 122 after 18 hrs; assay type: functional; conditions: OCC 122, 18 h; procedure, shortened: as §2
[11] = system: Staphylococcus saprophyticus; assay: Antibacterial activity against Staphylococcus saprophyticus ATCC 15305 after 18 hrs; assay type: functional; conditions: ATCC 15305, 18 h; procedure, shortened: as §1
Proteus mirabilis = assay: Antibacterial activity against Proteus mirabilis ATCC 12453 after 18 hrs; assay type: functional; conditions: ATCC 12453, 18 h; procedure, shortened: as §2
[12] = system: Staphylococcus epidermidis; assay: Antibacterial activity against Staphylococcus epidermidis ATCC 12228 after 18 hrs; assay type: functional; conditions: ATCC 12228, 18 h; procedure, shortened: as §2
Proteus vulgaris = assay: Antibacterial activity against Proteus vulgaris OCC 195 after 18 hrs; assay type: functional; conditions: OCC 195, 18 h; procedure, shortened: as §2
[13] = system: Staphylococcus epidermidis; assay: Antibacterial activity against Staphylococcus epidermidis ATCC 14990 after 18 hrs; assay type: functional; conditions: ATCC 14990, 18 h; procedure, shortened: as §2
Staphylococcus aureus [14] = assay: Antibacterial activity against Staphylococcus aureus NCTC 13758 after 18 hrs; assay type: functional; conditions: NCTC 13758, 18 h; procedure, shortened: as §2
Cronobacter sakazakii = assay: Antibacterial activity against Cronobacter sakazakii 29544 after 18 hrs; assay type: functional; conditions: Cronobacter sakazakii, 29544, 18 h; procedure, shortened: as §2
Streptococcus viridans = assay: Antibacterial activity against Streptococcus viridans OCC 234 after 18 hrs; assay type: functional; conditions: OCC 234, 18 h; procedure, shortened: as §1
Escherichia coli [15] = assay: Antibacterial activity against Escherichia coli ATCC 35218 after 18 hrs; assay type: functional; conditions: ATCC 35218, 18 h; procedure, shortened: as §2
Salmonella enteritidis = assay: Antibacterial activity against Salmonella enterica subspecies enterica serotype Enteritidis 13076 after 18 hrs; assay type: functional, Salmonella enterica subsp. enterica serovar Enteritidis; conditions: Salmonella enterica, 13076, 18 h; procedure, shortened: as §2
Escherichia coli [16] = assay: Antibacterial activity against Escherichia coli ATCC 10536 after 18 hrs; assay type: functional; conditions: ATCC 10536, 18 h; procedure, shortened: as §2
Hafnia alvei = assay: Antibacterial activity against Hafnia alvei 13337 after 18 hrs; assay type: functional; conditions: Hafnia alvei, 13337, 18 h; procedure, shortened: as §2

MIC [2]: 32 to 64 mg/L (≈ 75.9 to 152 µM)
MIC (Klebsiella aerogenes): 32 mg/L (≈ 75.9 µM)
MIC [3]: 32 to 64 mg/L (≈ 75.9 to 152 µM)
MIC (Serratia marcescens): > 256 mg/L
MIC (Klebsiella pneumoniae): 4 mg/L (≈ 9.49 µM)
MIC (Staphylococcus aureus [4]): 4 to 8 mg/L (≈ 9.49 to 19 µM)
MIC (Enterococcus faecalis): 256 mg/L (≈ 607 µM)
MIC (Escherichia coli [5]): 8 to 32 mg/L (≈ 19 to 75.9 µM)
MIC (Streptococcus pyogenes): 32 mg/L (≈ 75.9 µM)
MIC (Citrobacter freundii): 64 mg/L (≈ 152 µM)
MIC (Staphylococcus aureus [6]): 4 to 8 mg/L (≈ 9.49 to 19 µM)
MIC (Escherichia coli [7]): 8 to 32 mg/L (≈ 19 to 75.9 µM)
MIC (Escherichia coli [8]): 8 to 32 mg/L (≈ 19 to 75.9 µM)
MIC (Escherichia hermannii): 32 mg/L (≈ 75.9 µM)
MIC [9]: 32 to 64 mg/L (≈ 75.9 to 152 µM)
MIC (Escherichia coli [10]): 8 to 32 mg/L (≈ 19 to 75.9 µM)
MIC [11]: 64 mg/L (≈ 152 µM)
MIC (Proteus mirabilis): 32 mg/L (≈ 75.9 µM)
MIC [12]: 8 to 16 mg/L (≈ 19 to 37.9 µM)
MIC (Proteus vulgaris): 128 mg/L (≈ 304 µM)
MIC [13]: 8 to 16 mg/L (≈ 19 to 37.9 µM)
MIC (Staphylococcus aureus [14]): 4 to 8 mg/L (≈ 9.49 to 19 µM)
MIC (Cronobacter sakazakii): 128 mg/L (≈ 304 µM)
MIC (Streptococcus viridans): 128 mg/L (≈ 304 µM)
MIC (Escherichia coli [15]): 8 to 32 mg/L (≈ 19 to 75.9 µM)
MIC (Salmonella enteritidis): 32 to 64 mg/L (≈ 75.9 to 152 µM)
MIC (Escherichia coli [16]): 8 to 32 mg/L (≈ 19 to 75.9 µM)
MIC (Hafnia alvei): 4 mg/L (≈ 9.49 µM)
SMILES: O[C@@H]1[C@H](Oc2cc(Cl)ccc2Oc2ccc(Cl)cc2Cl)OC[C@@H](O)[C@H]1O
MIC [1]: 128 mg/L (≈ 304 µM)
